For one data set, the species on record is Cavia porcellus. In words: Negative logarithm of the concentration required to depress contraction in the Langendorff perfused guinea pig heart by 25%. Type of data set: functional.
Data set [1] in a line: Selectivity index, inhibition of [Ca2+] induced contraction of K+ depolarized rat aorta (IC50) to inhibition of contraction of guinea pig heart (IC25). Type of data set: functional, Cavia porcellus.
For a further data set, the species on record is Rattus norvegicus. In words: Concentration required to block [Ca2+] induced contraction of K+ depolarized rat aorta by 50%. Format: functional.
For data set [2], the species on record is Canis familiaris. Put plainly: Duration of time taken for the compound for % decrease in coronary vasodilator activity. Format: functional, Canis lupus familiaris. In a few lines:
(§1)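 Anesthetized beagle dogs were catheterized to record blood pressure and left ventricular pressure and to give compound intravenously, as one single dose for duration of action. Coronary blood flow was measured by hydrogen clearance with platinum electrodes in the coronary sinus and femoral artery, and cardiac output by thermodilution. Coronary vascular resistance was derived from these measurements.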

For data set [3], the system named is Canis familiaris. Put plainly: The compound was tested for % decrease in coronary vasodilator activity in anesthetized dogs following intravenous administration. Type of data set: functional, Canis lupus familiaris. In a few lines:
as §1

Data set [4] can be described thus: Plasma clearance in dogs after intravenous administration. Type of data set: ADME, organism-based, Canis lupus familiaris. Conditions: dog.
Data set [5] in a line: Plasma half-life in dog after intravenous administration. Format: ADME, organism-based, Canis lupus familiaris.
Data set [6] in a line: Volume of distribution in dog after intravenous administration. Format: ADME, organism-based, Canis lupus familiaris. Conditions: in vivo, read-out: Volume of distribution.
The test system of data set [7] is Canis familiaris. In words: Percent decrease in coronary vasodilator activity in anesthetized dogs following intravenous administration was determined. Format: functional, Canis lupus familiaris. In a few lines: as §1
The species named for data set [8] is Canis familiaris. In words: Duration of time taken for percent decrease in coronary vasodilator activity. Format: functional, Canis lupus familiaris. In a few lines: as §1

Each structure is given as a SMILES string.

For orientation: IC50 means the midpoint of a concentration-inhibition curve. Low readings indicate higher potency, high ones lower potency. `CCO/C(O)=C1\C(COCCNC(=O)c2ccc(O)nc2)=NC(C)=C(C(=O)OC)C1c1ccccc1Cl` (stereo not given) returned a pIC25 in the data set filed under Cavia porcellus of 7. Moreover, the Selectivity index in [1] was 16. 6.31 nM corresponded to half-maximal inhibition in the data set filed under Rattus norvegicus (IC50).

In the data set listed under Cavia porcellus, `COC(=O)C1=C(C)NC(C)=C(C(=O)OC)C1c1ccccc1[N+](=O)[O-]` [NIFEDIPINE] had a pIC25 of 7.5. For the same compound, the Duration of action in the data set listed under Canis familiaris [2] is 36 min. This compound returned a Decrease in the data set with Canis familiaris [3] of 77%.

In the data set listed under Cavia porcellus, `CCO/C(O)=C1\C(COCC/N=C(\NC#N)NCCN(C)C)=NC(C)=C(C(=O)OC)C1c1ccccc1Cl` (stereo not given) displayed a pIC25 of 6.8. Moreover, in data set [1], the Selectivity index was 3. The same compound showed a 50% inhibitory concentration (IC50) in the data set listed under Rattus norvegicus of 50.1 nM.

The clearance is the rate of elimination divided by the concentration. Low readings indicate a low capacity for elimination, high ones a high capacity for elimination. As a reminder, the half-life is the time needed for the level to fall by half in the phase considered. The low end stands for rapid decline, the high end for slow decline. In the data set listed under Cavia porcellus, `CCO/C(O)=C1\C(COCCNCC(N)=O)=NC(C)=C(C(=O)OC)C1c1ccccc1Cl` (stereo not given) showed a pIC25 of 7.1. The compound also came in with a clearance in data set [4] of 7 mL/min/kg. Further, the half-life in data set [5] was 4.7 h. In data set [1], the Selectivity index was 20. This compound also registered a Duration of action in the data set filed under Canis familiaris [2] of more than 300 min. The same compound returned a Decrease with Canis familiaris [3] of 88%. Besides, the Vd in data set [6] was found to be 3 L/kg. In the data set filed under Rattus norvegicus, this compound had a 50% inhibitory concentration (IC50) of 3.98 nM.

`CCO/C(O)=C1\C(COCCNC(C)C(N)=O)=NC(C)=C(C(=O)OC)C1c1ccccc1Cl` (stereo not given) came in with a pIC25 in the data set listed under Cavia porcellus of 7.2. The compound further returned a Selectivity index in data set [1] of 6. Also, the Duration of action in the data set listed under Canis familiaris [2] was found to be 150 min. Besides, the Decrease with Canis familiaris [3] came to 73%. In addition, in the data set filed under Rattus norvegicus, the midpoint of inhibition, the IC50, lay at 10 nM.

In the data set filed under Cavia porcellus, `CCO/C(O)=C1\C(COCCNC(=O)NCCN2CCNC2=O)=NC(C)=C(C(=O)OC)C1c1ccccc1Cl` (stereo not given) gave a pIC25 of 6.2. The compound also displayed a Selectivity index in data set [1] of 40. Moreover, the IC50 in the data set filed under Rattus norvegicus is 15.8 nM.

Compound `CCO/C(O)=C1\C(COCCN(CC(N)=O)CC(N)=O)=NC(C)=C(C(=O)OC)C1c1ccccc1Cl` (stereo not given) registered a pIC25 in the data set filed under Cavia porcellus of 6. Besides, in data set [1], the Selectivity index was determined as 16. Also, in the data set filed under Rattus norvegicus, the midpoint of inhibition, the IC50, lay at 63.1 nM.

In the data set listed under Cavia porcellus, `CCO/C(O)=C1\C(COCCNCC(=O)NCCN)=NC(C)=C(C(=O)OC)C1c1ccccc1Cl` (stereo not given) came in with a pIC25 of 7. The Selectivity index in [1] came to 1. In the data set filed under Rattus norvegicus, inhibition was half-maximal at 100 nM (IC50).

Consider `CCO/C(O)=C1\C(COCCNC(=O)NCC(N)=O)=NC(C)=C(C(=O)OC)C1c1ccccc1Cl` (stereo not given), for which, in the data set listed under Cavia porcellus, the pIC25 is recorded as 6.4. For the same compound, the Selectivity index in data set [1] worked out at 20. In the data set listed under Rattus norvegicus, this compound had an IC50 of 20 nM.

As for `CCO/C(O)=C1\C(COCCN(C)S(N)(=O)=O)=NC(C)=C(C(=O)OC)C1c1ccccc1Cl` (stereo not given), in the data set listed under Cavia porcellus, the pIC25 is reported as 6.7. Besides, the Selectivity index in data set [1] is given as 8. Further, the IC50 in the data set listed under Rattus norvegicus was 25.1 nM.

Consider `CCO/C(O)=C1\C(COCCNC(C)=O)=NC(C)=C(C(=O)OC)C1c1ccccc1Cl` (stereo not given), for which the pIC25 in the data set listed under Cavia porcellus is 7.6. Further, in [1], the Selectivity index was 1.6. In addition, in the data set listed under Rattus norvegicus, 15.8 nM corresponded to half-maximal inhibition (IC50).

The compound `CCO/C(O)=C1\C(COCCNC(=O)c2cccnc2)=NC(C)=C(C(=O)OC)C1c1ccccc1Cl` (stereo not given) gave a pIC25 in the data set listed under Cavia porcellus of 7.6. Moreover, the Selectivity index in [1] amounted to 1.6. This compound also showed an IC50 in the data set listed under Rattus norvegicus of 15.8 nM.

The compound `CCO/C(O)=C1\C(COCCNC(C)(C)C(N)=O)=NC(C)=C(C(=O)OC)C1c1ccccc1Cl` (stereo not given) returned a pIC25 in the data set filed under Cavia porcellus of 7.6. The compound also came in with a Selectivity index in data set [1] of 8. Besides, in the data set listed under Canis familiaris [2], the Duration of action is on record as 210 min. Also, the Decrease in the data set with Canis familiaris [3] worked out at 85%. Further, the IC50 in the data set filed under Rattus norvegicus is 3.16 nM.

Compound `CCO/C(O)=C1\C(COCCNCC(=O)NCCOC)=NC(C)=C(C(=O)OC)C1c1ccccc1Cl` (stereo not given) showed a pIC25 in the data set listed under Cavia porcellus of 7.5. For the same compound, the Selectivity index in data set [1] amounted to 6. In addition, in the data set filed under Rattus norvegicus, half-maximal inhibition (IC50) required 5.01 nM.

For the compound `CCO/C(O)=C1\C(COCCNC(=O)Nc2ccnc(O)n2)=NC(C)=C(C(=O)OC)C1c1ccccc1Cl` (stereo not given), in the data set listed under Cavia porcellus, the pIC25 came out at 7.7. Further, in [1], the Selectivity index is 0.1. Further, half-maximal inhibition in the data set filed under Rattus norvegicus (IC50) required 158 nM.

With `CCO/C(O)=C1\C(COCCNC(=O)c2cnccn2)=NC(C)=C(C(=O)OC)C1c1ccccc1Cl` (stereo not given), the pIC25 in the data set filed under Cavia porcellus turned out to be 7.5. The compound further returned a Selectivity index in data set [1] of 0.8. Further, half-maximal inhibition in the data set filed under Rattus norvegicus (IC50) was put at 39.8 nM.

In the data set filed under Cavia porcellus, `CCO/C(O)=C1\C(COCCN(C)C(=O)NC)=NC(C)=C(C(=O)OC)C1c1ccccc1Cl` (stereo not given) yielded a pIC25 of 7. The Decrease with Canis familiaris [7] is 68%. In the data set listed under Canis familiaris [8], the Duration of action turned out to be 15 min. The Selectivity index in data set [1] was 5. Besides, the IC50 in the data set listed under Rattus norvegicus is 20 nM.

The compound `CCO/C(O)=C1\C(COCCN(C)/C(=N/C)NC#N)=NC(C)=C(C(=O)OC)C1c1ccccc1Cl` (stereo not given) showed a pIC25 in the data set filed under Cavia porcellus of 6.6. Besides, the Selectivity index in [1] was found to be 10. Also, the half-inhibitory concentration (IC50) in the data set filed under Rattus norvegicus was 25.1 nM.

`CCO/C(O)=C1\C(COCC/N=C(/NC)NC#N)=NC(C)=C(C(=O)OC)C1c1ccccc1Cl` (stereo not given) displayed a pIC25 in the data set listed under Cavia porcellus of 7.5. This compound also came in with a Selectivity index in [1] of 5. In addition, the IC50 in the data set filed under Rattus norvegicus is 6.31 nM.

Take `CCO/C(O)=C1\C(COCCNCC(=O)NC)=NC(C)=C(C(=O)OC)C1c1ccccc1Cl` (stereo not given): the pIC25 in the data set listed under Cavia porcellus was 6.9. In addition, the Selectivity index in data set [1] is recorded as 5. In the data set filed under Rattus norvegicus, the half-inhibitory concentration (IC50) was 25.1 nM.

`CCO/C(O)=C1\C(COCCNS(N)(=O)=O)=NC(C)=C(C(=O)OC)C1c1ccccc1Cl` (stereo not given) returned a pIC25 in the data set filed under Cavia porcellus of 7.1. In data set [1], this compound returned a Selectivity index of 10. This compound also showed an IC50 in the data set filed under Rattus norvegicus of 7.94 nM.

Compound `CCOC(=O)CNC(=O)NCCOCC1=C(C(=O)OCC)C(c2ccccc2Cl)/C(=C(\O)OC)C(C)=N1` (stereo not given) gave a pIC25 in the data set filed under Cavia porcellus of 7. The same compound showed a Selectivity index in data set [1] of 10. For the same compound, the Duration of action in the data set listed under Canis familiaris [2] was found to be 15 min. The compound also gave a Decrease in the data set with Canis familiaris [3] of 61%. It took 10 nM to reach half-maximal inhibition in the data set listed under Rattus norvegicus (IC50).

In turn, `CCO/C(O)=C1\C(COCCNC(=O)NCCN)=NC(C)=C(C(=O)OC)C1c1ccccc1Cl.O=C(O)/C=C\C(=O)O` (stereo not given) came in with a pIC25 in the data set filed under Cavia porcellus of 7.1. In addition, in data set [1], the Selectivity index amounted to 1.6. Further, the IC50 in the data set filed under Rattus norvegicus is 50.1 nM.

As for `CCO/C(O)=C1\C(COCCNC(=O)NC)=NC(C)=C(C(=O)OC)C1c1ccccc1Cl` (stereo not given), the pIC25 in the data set filed under Cavia porcellus came out at 7.6. Besides, in [1], the Selectivity index amounted to 13. In the data set filed under Rattus norvegicus, this compound showed an IC50 of 3.16 nM.

For the origin of these results see ChEMBL document CHEMBL1125131, “Long-acting dihydropyridine calcium antagonists. 4. Synthesis and structure-activity relationships for a series of basic and nonbasic derivatives of 2-[(2-aminoethoxy)methyl]-1,4-dihydropyridine calcium antagonists” (J Med Chem, 1990).
